5HT1E ag: 5-HT1E (human) receptor agonism; CHO 5-HT1E Ga15 NFAT-bla reporter, FRET; 0% DMSO wells, 100% control agonist wells; activation, % at 6 µM; 65,000 compounds, 0.69% hits; AID 574;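 active means activation above a set limit, the screen-wide mean activation plus 3 SD, cut at about 8.5% in these data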;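 further: 100% = positive control agonist at 1 µM giving full maximal response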
HEK293 NFkB inh: inhibitors of the PMA/ionomycin-induced NF-kB reporter in HEK293 cells. inhibition, % at 3 µM. 62,000 compounds, 0.21% hits. HEK-293 NF-kB luciferase reporter, luminescence;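 active means inhibition above the mean of all tested compounds plus 3 SD, cut at about 40% in these data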;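 further: 0% = stimulated DMSO wells and 100% = 10 µM reference inhibitor 5653914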
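Material: HEK-293 cells with stable firefly luciferase reporter driven by four HIV NF-kB elements / Also added: PMA plus ionomycin mix as NF-kB-activating stimulus / Compound dosing: 3 µM once, 0.30% DMSO / Times: 1 h pretreatment, 16 h stimulation, 37 °C / Signal: luminescence / Evaluation: per-plate % inhibition versus controls / Benchmarks: DMSO and 10 µM reference inhibitor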
Jurkat viability: cytotoxicity toward Jurkat cells; Jurkat E6.1 viability, ATP luminescence, 48 h; inhibition, % at 4 µM; 56,000 compounds, 1.2% hits; AID 463;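 active means inhibition above the mean inhibition of all tested compounds plus 3 SD, cut at about 28% in these data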
5HT1a antag: 5-HT1a (human) receptor antagonism. P08908. CHO 5-HT1a Ga15 NFAT-bla reporter, antagonist mode. inhibition, % at 10 µM. 62,000 compounds, 0.68% hits. AID 612;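 active means inhibition above the mean of all tested compounds plus 3 SD, cut at about 43% in these data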;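 further: receptor stimulated by 5-CT agonist at 100 nM near EC80; beta-lactamase reporter measured by ratiometric fluorescence of a cleavable substrate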
Target sequence (P08908 whole entry, looked up): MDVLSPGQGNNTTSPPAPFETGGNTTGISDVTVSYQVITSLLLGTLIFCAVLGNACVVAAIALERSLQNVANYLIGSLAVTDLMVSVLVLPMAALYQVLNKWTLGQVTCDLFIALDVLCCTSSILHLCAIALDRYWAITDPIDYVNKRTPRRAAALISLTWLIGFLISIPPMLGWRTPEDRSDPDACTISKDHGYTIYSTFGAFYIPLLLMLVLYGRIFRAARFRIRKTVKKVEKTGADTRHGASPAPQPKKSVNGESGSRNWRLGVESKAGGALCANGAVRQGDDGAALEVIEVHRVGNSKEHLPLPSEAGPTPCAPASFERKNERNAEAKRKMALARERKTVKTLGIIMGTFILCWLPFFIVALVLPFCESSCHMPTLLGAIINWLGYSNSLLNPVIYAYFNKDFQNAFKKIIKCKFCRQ
5HT1E antag: antagonists of human 5-HT1E serotonin receptor | P28566 | CHO 5-HT1E Ga15 NFAT-bla reporter, FRET, antagonist | inhibition, % at 6 µM | 65,000 compounds, 0.99% hits | AID 571;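 active means inhibition above a set limit, the mean inhibition across every tested compound plus 3 SD, cut at about 29% in these data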;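 further: signal is the 460 over 535 nm emission ratio of beta-lactamase substrate; 0% = agonist plus DMSO wells and 100% = wells without agonist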
HTR1A agonist: agonists of human 5-HT1a serotonin receptor; P08908; CHO 5-HT1a Ga15 NFAT-bla reporter, FRET ratio; 0% basal, 100% maximal reference agonist; 65,000 compounds, 0.56% hits; activation, % at 10 µM;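 active means activation above the screen-wide mean activation plus 3 SD, cut at about 19% in these data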;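 further: 0% = DMSO wells and 100% = 5-CT at EC100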
* = called active by the depositor; x = not tested or not shown. Rows were chosen to be rich in hits. Some 3.3% of all compounds tested hit in one or more screens of this group.

SMILES	5HT1E ag	HEK293 NFkB inh	Jurkat viability	5HT1a antag	5HT1E antag	HTR1A agonist
Cc1ccc(Oc2ccc(S(=O)(=O)N3CCOCC3)cc2C(N)=O)c(-n2nc3ccccc3n2)c1	0	28	87*	18	39*	2
O=C(Nc1nc2ccccc2[nH]1)c1ccccc1F	0	61*	52*	2	6	-2
COc1ccc2[nH]c(=O)c(CN(Cc3ccc(C)cc3)Cc3nnnn3CC3CCCO3)cc2c1 (stereo not drawn)	-1	20	1	-15	2	0
CCNc1nc(NC(C)(C)C)nc(N(C#N)CC)n1	0	6	6	-7	29*	2
CCn1cc(C(=O)NCCCN2CCC(C)CC2)c2cc(OC)c(OC)cc2c1=O	1	-8	1	-18	-4	-1
COc1ccc(-c2cc(C(F)(F)F)nc(S(=O)(=O)CCC(=O)N3CCOCC3)n2)cc1	0	10	-4	12	3	-1
O=C(NC1c2ccccc2-c2ccccc21)N1CCCCC1	-1	43*	4	15	2	2
CC(C)Cc1nc2oc3c(NCc4cccnc4)ncnc3c2c2c1CCC2	2	4	4	-2	35*	0
COc1cccc(NC(=O)[C@@H]2CCCN2C(=O)C2CCN(S(=O)(=O)c3ccc(C)cc3)CC2)c1	-1	15	-4	-11	-8	0
Fc1cc(Br)ccc1Nc1nc2ccccc2n2nnnc12	15*	1	4	-16	-11	3
O=C(Nc1ccc(OC(F)F)c(Cl)c1)Nc1ccc2c(c1)OCO2	0	3	-2	61*	9	-2
Cc1ccc(NC(=O)Cc2nn(C)c(=O)c3ccccc23)cc1F	-1	31	x	13	5	1
O=C(Nc1nc(-c2nc3ccccc3s2)cs1)c1ccc(S(=O)(=O)N2CCOCC2)cc1	1	-16	50*	32	-9	-1
CCCCCCOc1ccc(/C(N)=N/O)cc1	0	-21	97*	7	-12	-1
Cc1cc(NC(c2cccnc2)c2ccc3cccnc3c2O)no1 (stereo not drawn)	-1	2	37*	17	27	-1
CCN(CCCc1ccccc1)CCCc1ccccc1	31*	x	x	x	5	0
c1ccc(Oc2ccc(-n3cnnn3)cc2)cc1	-3	11	-6	9	29*	0
CCC(C(=O)N1CCc2ccccc2C1)n1nc(C)n2c(cc3occc32)c1=O (stereo not drawn)	0	14	-7	-3	-2	0
N#CC1=C(N)Oc2cc(N)ccc2C1C1CC=CCC1 (stereo not drawn)	8	19	56*	-22	12	16
C=CCn1c(-c2cccs2)nc2ccccc21	0	10	-5	6	5	0
O=S(=O)(c1cccc(Cl)c1)N1CCCC1	131*	-4	x	1	3	2
CCc1nc(SCC(=O)Nc2nccs2)c2oc3ccccc3c2n1	4	6	14	2	38*	1
CN(C)CCCn1c(NC(=O)C2CCCCC2)nc2ccccc21	54*	x	x	x	-7	0
COc1ccccc1-c1noc(CCC(=O)Nc2ccccc2Cl)n1	-2	11	8	7	8	0
Cc1cc(-c2nsc(=O)o2)c(S(C)(=O)=O)s1	-1	6	-1	2	4	-3
SMILES	5HT1E ag	HEK293 NFkB inh	Jurkat viability	5HT1a antag	5HT1E antag	HTR1A agonist
COc1ccc(C2=NOC(C(=O)NCc3ccccc3)C2)cc1 (stereo not drawn)	0	23	45*	30	39*	-3
CCN(CC)C(=O)C1CCCc2c1[nH]c1ccc(Cl)cc21 (stereo not drawn)	0	24	40*	1	-1	-1
CCn1c(=O)c(=O)[nH]c2cc(C(=O)N3CCN(c4ccccc4F)CC3)ccc21	1	12	0	0	-1	-2
CCSCCOC(=O)C1=C(C)NC2=C(C(=O)CCC2)C1c1coc2ccccc2c1=O (stereo not drawn)	0	17	10	6	11	0
CC(C)NC(=O)CSc1nnc(-c2ccc(S(=O)(=O)N3CCCC3)cc2)n1CC1CCCO1 (stereo not drawn)	0	19	-4	4	-9	-1
CC(=O)c1sc2nc(=O)c(C)nn2c1C	-1	8	-4	-11	-7	0
O=C(C1CCN(Cc2ccc(OCc3ccccc3)cc2)CC1)N1CCCC1	11*	6	-5	8	-11	-1
CC1(C)NC(=O)N(CC(O)Cn2nnc3ccccc32)C1=O (stereo not drawn)	-1	x	x	x	-1	-1
Cc1ccc(-c2nc(-c3ccccn3)no2)cc1	0	80*	35*	2	3	3
CCn1c2ccccc2c2nc3cc(OC)c(OC)cc3nc21	2	25	6	7	45*	5
CCOc1ccc(C2C=C(c3ccc(C)cc3)Nc3nnnn32)cc1 (stereo not drawn)	0	5	-6	-8	-2	-1
Cc1ccc(C)c(N2CCN(C(=O)COc3cc(=O)n(C)c4ccccc34)CC2)c1	0	8	11	8	11	-1
CCCc1nc(N)c(C#N)c(-c2ccco2)c1CC	1	8	2	19	20	1
O=C(c1cc(-c2cccnc2)nc2ccc(Br)cc12)N1CCC2(CC1)OCCO2	0	-1	-4	-3	4	0
COC(=O)c1c(NC(=O)c2ccco2)sc(C(=O)N2CCCC2)c1C	2	5	2	17	25	0
COCCNc1nc2c(c(=O)n(C)c(=O)n2C)n1Cc1cccc(C)c1	1	8	28*	-10	0	1
O=C(CCN1CCCC1Cc1ccccc1)c1ccc2c(c1)OCCO2 (stereo not drawn)	8.9*	x	x	x	16	-1
CCCCOc1ccccc1NC(=O)Cn1c(-c2nonc2N)nc2ccccc21	3	38	33*	62*	71*	-3
CCC(C)NC(=O)N[C@@H](Cc1ccccc1)C(=O)O (stereo partly drawn)	0	4	-3	-2	1	61*
C=CCn1c(CCC(=O)O)ccc1-c1ccccc1	0	4	-1	-2	1	-2
COc1cc2c(cc1OC)C1=C(C#N)CN(C3CCCCC3)CN1CC2	1	10	2	5	27	1
CCCS(=O)(=O)N1CCC(C(=O)NCC2CCCO2)CC1 (stereo not drawn)	-1	12	2	11	11	-2
